Results from different studies.
Protocols differ between the studies behind these lines.
Read-out: cell growth or viability

Cc1ccc(CN2C(=O)C(=Nc3c(C(C)C)cccc3C(C)C)c3ccccc32)cc1
IC50 (L02; MTT; 48 h): 177 µM

C[C@H](Oc1nccc(-c2noc3c2CCC[C@@]32CCCc3sc(N)c(C#N)c32)n1)[C@@H]1CCCN1C
EC50 (BaF3; 72 h): 42 nM

Cc1ncsc1-c1ccc(CNC(=O)[C@@H]2C[C@@H](O)CN2C(=O)[C@@H](NC(=O)COCCOCCOCCNC(=O)C[C@@H]2N=C(c3ccc(Cl)cc3)c3c(sc(C)c3C)-n3c(C)nnc32)C(C)(C)C)cc1
IC90 (HCC1806; MTT; 6 days): 810 nM

C[C@H]1CNCCN1c1nccc(-c2noc([C@@]3(C)CCCc4sc(N)c(C#N)c43)n2)n1
EC50 (BaF3; 72 h): 1580 nM

C[C@H](Nc1ccc2c(c1)OCCn1cc(N3C(=O)OC[C@H]3C(F)F)nc1-2)C(N)=O
EC50 (MFM-223; ATP luminescence; 5 days): 1390 nM

O=C1Nc2ccccc2C1=Nc1ccccc1Br
IC50 (L02; MTT; 48 h): 31.4 µM

C[C@H]1CN(C)CCN1c1nccc(-c2noc3c2CCC[C@@]32CCCc3sc(N)c(C#N)c32)n1
EC50 (BaF3; 72 h): 479 nM

Cc1nc(Nc2ncc(C(=O)Nc3c(C)cccc3Cl)s2)cc(N2CC[C@H](O)C2)n1
inhibition (REH; ATP luminescence; 10 µM, 72 h): 32%

Cc1ccc(CN2C(=O)C(=Nc3cccc(C)c3)c3ccccc32)cc1
IC50 (L02; MTT; 48 h): 10.3 µM
